Measurements: ChEMBL document CHEMBL1145429, “Enaminone amides as novel orally active GABAA receptor modulators” (J Med Chem, 2007)
Calls of active or inactive are those of the source. The calls are words filed in the database; no cut-off is given here.

Legend:
[1] = (§1) Displacement of [35S]TBPS from GABAA receptor in Sprague-Dawley rat cortex membrane; format: cell membranes
Rattus norvegicus [2] = species: Rattus norvegicus; assay: as §1; format: cell membranes
Mus musculus [3] = assay: Anticonvulsant activity against pentylenetetrazole-induced seizures in non-Swiss Albino mouse at 50 mg/kg, ip; format: functional, organism-based; design: dose 50 mg/kg
Mus musculus [4] = assay: Suppression of locomotor activity in non-Swiss Albino mouse at 50 mg/kg, po; format: functional, organism-based; design: dose 50 mg/kg
Method in brief: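 Male NSA mice, either nonhabituated or habituated (30 min in the chamber on 3 consecutive days), were given compound in PEG 400 or vehicle and immediately placed in an activity chamber. Horizontal beam breaks were recorded every 5 min, over 1 h for habituated mice. Activity was taken as total distance traveled (cm), with testing between 9 a.m. and 2 p.m.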

Mus musculus [5] = assay: Induction of loss of righting reflex in non-Swiss Albino mouse at 50 mg/kg, po; format: functional, organism-based; design: dose 50 mg/kg
Method in brief: (§2)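 Male NSA mice were dosed at 50 mg/kg ip or po in PEG 400 and then placed on their backs. Animals staying on their backs for more than 1 min were scored as having lost the righting reflex.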

Mus musculus [6] = assay: Induction of loss of righting reflex in non-Swiss Albino mouse at 50 mg/kg, ip after 40 mins; format: functional, organism-based; design: dose 50 mg/kg; method in brief: as §2
Mus musculus [7] = assay: CNS toxicity by rotarod test in non-Swiss Albino mouse at 3 mg/kg, po; format: organism-based; design: dose 3 mg/kg, route oral; conditions: in vivo
Method in brief: (§3)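 Mice were dosed orally and scored on the rotarod for CNS depressant potential. TD50, the dose causing behavioral toxicity in half the animals, was calculated from each dose-response function by the Litchfield-Wilcoxon method.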

[8] = Therapeutic index, ratio of light-dark MED to TD50 by rotarod test in non-Swiss Albino mouse at 3 mg/kg, po; format: organism-based; design: dose 3 mg/kg, route oral; conditions: in vivo, read-out: TI
Method in brief: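 The index was calculated as […]. Both were measured in male NSA mice given oral doses. TD50 was derived by the Litchfield-Wilcoxon method, and light-dark time was recorded over a 3 min session 30 min after dosing.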

[9] = molecular target: GABA-A receptor; alpha-1/beta-2/gamma-2 (Homo sapiens) (UniProt P14867+P47870+P18507); assay: Activity at human GABAA alpha-1-beta-2-gamma-2L expressed in Xenopus oocytes assessed as potentiation of GABA currents in absence of GABA at 10 uM; format: cell-based; conditions: Oocyte
Mus musculus [10] = assay: Anxiolytic activity in non-Swiss Albino mouse assessed as reduction of time spent in dark at 3 mg/kg, po; format: functional, organism-based; design: dose 3 mg/kg
Method in brief: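 Male NSA mice (25-30 g) were dosed po 30 min before a 3 min session in a light-dark box: a black compartment lit with red light and an illuminated white compartment, joined by a floor-level hole. Time spent in each compartment was recorded. Vehicle was 3:1 PEG 400/5% dextrose in water.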

[11] = Enhancement of [3H]flunitrazepam binding to BZ-site of GABAA receptor in Sprague-Dawley rat cortex membrane; format: cell membranes
Method in brief: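 Conditions and membrane preparation match the TBPS assay, except that GABA was 1 µM. Sites were labelled with 0.2 nM [3H]flunitrazepam, and nonspecific binding was defined with 1 µM clonazepam.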

Rattus norvegicus [12] = species: Rattus norvegicus; assay: Enhancement of [3H]muscimol binding to BZ-site of GABAA receptor in Sprague-Dawley rat cortex membrane; format: cell membranes
Mus musculus [13] = assay: CNS toxicity by rotarod test in non-Swiss Albino mouse at 50 mg/kg, po; format: organism-based; design: dose 50 mg/kg, route oral; conditions: in vivo; method in brief: as §3
Rattus norvegicus [14] = species: Rattus norvegicus; assay: Displacement of [3H]flunitrazepam from BZ-site of GABAA receptor in Sprague-Dawley rat cortex membrane; format: cell membranes
Method in brief: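 P2 membrane pellet (sucrose homogenate spun 1000g then 9000g), resuspended in 50 mM Na/K phosphate pH 7.4 with 200 mM NaCl. Incubated with 0.2 nM [3H]flunitrazepam, 1 µM GABA and test drug in DMSO (≤1%) for 90 min at 25 °C. Nonspecific binding defined with 1 µM clonazepam. Filtration, scintillation counting; nonlinear regression fit.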

Row | Structure (SMILES) | IC50 [1] | Imax (Rattus norvegicus [2]) | Activity (Mus musculus [3]) | other results
1 | CCOC(=O)/C(=C\Nc1cccc(Cl)c1)C(=O)c1ccccc1Cl | 600 nM | 100% |  | 
2 | CC(C)(C)NC(=O)/C(=C\Nc1ccc(Cl)cc1)C(=O)c1ccccc1Cl | 3000 nM | 100% | inactive | 
3 | CCOC(=O)/C(=C\Nc1ccc(Cl)cc1)C(=O)c1ccccc1Cl | 90 nM | 95% |  | Activity (Mus musculus [4]): inactive; Activity (Mus musculus [5]): inactive; Activity (Mus musculus [6]): Active
4 | O=C(NC1CC1)/C(=C\Nc1ccc(Cl)cc1)C(=O)c1ccccc1Cl | 30 nM | 92% | inactive | Activity (Mus musculus [6]): Active
5 | CCOC(=O)/C(=C\Nc1ccc(C(C)C)cc1)C(=O)c1ccccc1Cl | 360 nM | 94% |  | 
6 | CC(C)NC(=O)/C(=C\Nc1ccc(Cl)cc1)C(=O)c1ccccc1Cl | 40 nM | 80% | inactive | Activity (Mus musculus [7]): Non-toxic; selectivity ratio [8]: > 10; Activity [9]: inactive; Activity (Mus musculus [6]): Active; Activity (Mus musculus [10]): Active
7 | CCOC(=O)/C(=C\Nc1ccc(F)cc1)C(=O)c1ccccc1Cl | 300 nM | 93% |  | 
8 | CCOC(=O)/C(=C\Nc1ccc(F)cc1)C(=O)c1ccc(Cl)cc1 | 490 nM | 100% |  | 
9 | O=C(NC1CCCC1)/C(=C\Nc1ccc(Cl)cc1)C(=O)c1ccccc1Cl | 30 nM | 88% | inactive | 
10 | CNC(=O)/C(=C\Nc1ccc(Cl)cc1)C(=O)c1ccccc1Cl | 160 nM | 74% | inactive | 
11 | O=C(NC1CCC1)/C(=C\Nc1ccc(Cl)cc1)C(=O)c1ccccc1Cl | 7 nM | 88% | inactive | Activity (Mus musculus [6]): Active
12 | C#Cc1ccc(N/C=C(\C(=O)NCCC)C(=O)c2ccccc2Cl)cc1 |  |  |  | EC50 [11]: 60 nM; Activity (Rattus norvegicus [12]): Active
13 | NC(=O)/C(=C\Nc1ccc(Cl)cc1)C(=O)c1ccccc1Cl |  | 40% | inactive | 
14 | CCNC(=O)/C(=C\Nc1ccc(Cl)cc1)C(=O)c1ccccc1Cl | 50 nM | 82% | inactive | Activity (Mus musculus [13]): Non-toxic; Activity (Mus musculus [5]): inactive; Activity (Mus musculus [6]): Active
15 | CCC(CC)NC(=O)/C(=C\Nc1ccc(Cl)cc1)C(=O)c1ccccc1Cl | 80 nM | 86% | inactive | 
16 | CCOC(=O)/C(=C\Nc1ccc(F)cc1)C(=O)c1cc(F)c(Cl)cc1Cl | 130 nM | 87% |  | 
17 | O=C1CN=C(c2ccccc2Cl)c2cc([N+](=O)[O-])ccc2N1 |  |  |  | Activity (Rattus norvegicus [14]): Dose-dependent effect
18 | CCOC(=O)/C(=C\Nc1ccc(C)cc1)C(=O)c1ccccc1Cl | 450 nM | 93% |  | 
19 | CCCNC(=O)/C(=C\Nc1ccc(Cl)cc1)C(=O)c1ccccc1Cl | 45 nM | 90% | inactive | Activity (Mus musculus [5]): inactive; Activity (Mus musculus [6]): Active
20 | C#Cc1ccc(N/C=C(\C(=O)OCC)C(=O)c2ccccc2Cl)cc1 | 8 nM | 100% |  | EC50 [11]: 6 nM; Activity (Rattus norvegicus [12]): Active
21 | CCOC(=O)/C(=C\Nc1ccc(F)cc1)C(=O)c1cccc(Cl)c1 | 900 nM | 90% |  | 
22 | CCOC(=O)/C(=C\Nc1ccccc1Cl)C(=O)c1ccccc1Cl | 700 nM | 100% |  | 
23 | CC(C)C(C)NC(=O)/C(=C\Nc1ccc(Cl)cc1)C(=O)c1ccccc1Cl (stereo unspecified) | 400 nM | 94% | inactive | 
24 | CCC(C)NC(=O)/C(=C\Nc1ccc(Cl)cc1)C(=O)c1ccccc1Cl (stereo unspecified) | 20 nM | 86% | inactive | Activity (Mus musculus [6]): Active
